Experimental data published in ChEMBL document CHEMBL1142008, “Discovery and investigation of a novel class of thiophene-derived antagonists of the human glucagon receptor” (Bioorg Med Chem Lett, 2005).

Assays:
[1] = Maximum plasma concentration measured in mouse after intravenous administration of 1 mg/kg; assay type: ADME, organism-based; design: dose 1 mg/kg, route intravenous
Summary of the method: (§1)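 Mouse PK, n = 3 mice per route. Dosed both IV and PO: 1.0 mg/kg IV / 2.0 mg/kg PO for one compound, 5.0 mg/kg IV / 10.0 mg/kg PO for others. Plasma clearance, Vdss, t1/2, Cmax, dose-normalized oral AUC and F% derived.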

Glucagon receptor [2] = target: T1, Glucagon receptor (Homo sapiens, UniProt P47871); experiment: Inhibitory concentration towards binding of [125I]glucagon to the human glucagon receptor expressed in CHO cells; assay type: cell-based
Glucagon receptor [3] = target: T1, Glucagon receptor; experiment: Inhibition of glucagon induced cAMP accumulation in human glucagon receptor transfected CHO cells; assay type: functional, cell-based
Summary of the method: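 Functional antagonism in CHO cells transfected with human glucagon receptor. Read-out is inhibition of glucagon-induced cAMP accumulation. Mean of at least two experiments, SD <50% of mean.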

[4] = Plasma clearance measured in mouse after peroral administration of 2 mg/kg; n = 3; assay type: ADME, organism-based; design: dose 2 mg/kg, route oral; conditions: in vivo, po; summary of the method: as §1
[5] = Steady state volume distribution measured in mouse after intravenous administration of 1 mg/kg; assay type: ADME, organism-based; design: dose 1 mg/kg, route intravenous; conditions: in vivo, read-out: Vdss; summary of the method: as §1
[6] = Bioavailability in mouse (dose 1 mg/kg i.v.); assay type: ADME, organism-based; conditions: in vivo, iv; summary of the method: as §1
[7] = Half life measured in mouse after peroral administration of 2 mg/kg; assay type: ADME, organism-based; design: dose 2 mg/kg, route oral; conditions: in vivo, po; summary of the method: as §1
[8] = Half life measured in mouse after intravenous administration of 1 mg/kg; assay type: ADME, organism-based; design: dose 1 mg/kg, route intravenous; conditions: in vivo; summary of the method: as §1
[9] = Maximum plasma concentration measured in mouse after peroral administration of 2 mg/kg; assay type: ADME, organism-based; design: dose 2 mg/kg, route oral; conditions: po; summary of the method: as §1
[10] = Oral bioavailability in mouse (dose 2 mg/kg); assay type: ADME, organism-based; conditions: in vivo; summary of the method: as §1
[11] = Steady state volume distribution measured in mouse after peroral administration of 2 mg/kg; assay type: ADME, organism-based; design: dose 2 mg/kg, route oral; conditions: in vivo, po; summary of the method: as §1
[12] = Plasma clearance measured in mouse after intravenous administration of 1 mg/kg; n = 3; assay type: ADME, organism-based; design: dose 1 mg/kg, route intravenous; conditions: in vivo; summary of the method: as §1
[13] = Maximum plasma concentration measured in mouse after oral administration of 2 mg/kg
Glucagon receptor [14] = target: T1, Glucagon receptor; experiment: Percent inhibition of glucagon induced cAMP accumulation in human glucagon receptor transfected CHO cells at a compound concentration of 10 uM; assay type: functional, cell-based
Summary of the method: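 Functional antagonism in CHO cells transfected with human glucagon receptor. Read-out is inhibition of glucagon-induced cAMP accumulation. Reported as IC50, or as percent inhibition at 10 µM compound. Mean of at least two experiments, SD <50% of mean.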

T1 sequence (P47871 whole entry): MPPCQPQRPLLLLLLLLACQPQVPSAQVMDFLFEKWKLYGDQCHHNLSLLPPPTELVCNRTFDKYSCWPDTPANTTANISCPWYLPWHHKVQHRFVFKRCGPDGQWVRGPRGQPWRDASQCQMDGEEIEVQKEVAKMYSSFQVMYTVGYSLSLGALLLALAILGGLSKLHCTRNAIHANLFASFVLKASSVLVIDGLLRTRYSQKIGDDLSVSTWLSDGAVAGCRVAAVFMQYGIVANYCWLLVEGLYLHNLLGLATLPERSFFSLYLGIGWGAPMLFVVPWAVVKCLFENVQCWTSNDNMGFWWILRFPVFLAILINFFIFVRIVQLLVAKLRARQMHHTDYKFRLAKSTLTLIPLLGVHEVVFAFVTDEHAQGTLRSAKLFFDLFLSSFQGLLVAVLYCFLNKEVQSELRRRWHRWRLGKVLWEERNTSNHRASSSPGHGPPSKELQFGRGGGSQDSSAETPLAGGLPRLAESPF

In the case of `CCC(CC)C(=O)Nc1sc(-c2nc(CC(C)C)no2)c(C)c1C#N`, the Cmax [1] is reported as 800 nM, the IC50 (Glucagon receptor [2]) is reported as 368 nM and the IC50 (Glucagon receptor [3]) is reported as 185 nM. The Clp [4] was 84 mL/min/kg, the Vd [5] was 16 L/kg and the bioavailability [6] was 39%. For the same compound, the half-life [7] was 2.7 h, the half-life [8] was 2.7 h and the Cmax [9] was 800 nM. For the same compound, the bioavailability [10] was 39%, the Vdss [11] was 16 L/kg and the Clp [12] was 84 mL/min/kg.
Work on `CCC(CC)C(=O)Nc1sc2c(c1C#N)CCC(C(C)(C)CC)C2` (stereo unspecified) yielded an IC50 (Glucagon receptor [2]) of 181 nM and an IC50 (Glucagon receptor [3]) of 129 nM.
In the case of `CCC(C)(C)C1CCc2c(sc(NC(=O)c3ccc(Br)cc3)c2C#N)C1` (stereo unspecified), the IC50 (Glucagon receptor [2]) is reported as > 20000 nM.
`CCC(CC)C(=O)Nc1sc2c(c1C#N)CCC(N(C)C1CCCc3ccccc31)C2` (single isomer, unassigned; form 1) gave an IC50 (Glucagon receptor [2]) of 139 nM and an IC50 (Glucagon receptor [3]) of 158 nM.
`CCC(CC)C(=O)Nc1sc2c(c1C#N)CCC(N(Cc1ccc(Cl)cc1Cl)C(C)C)C2` (stereo unspecified) gave an IC50 (Glucagon receptor [2]) of 129 nM and an IC50 (Glucagon receptor [3]) of 59 nM.
With `CCC(CC)C(=O)Nc1sc2c(c1C#N)CCC(N(C)Cc1ccc(Cl)cc1Cl)C2` (stereo unspecified) the IC50 (Glucagon receptor [2]) was 92 nM, the IC50 (Glucagon receptor [3]) was 63 nM and the Clp [4] was 50 mL/min/kg. The Vd [5] was 3.4 L/kg, the bioavailability [6] was 9.2% and the half-life [7] was 1.9 h. It also gave a half-life [8] of 1.9 h, a Cmax [9] of 80 nM and a bioavailability [10] of 9.2%. For the same compound, the Vdss [11] was 3.4 L/kg, the Cmax [13] was 80 nM and the Clp [12] was 50 mL/min/kg.
For `CCC(CC)C(=O)Nc1sc2c(c1C#N)CCC(N(C)C1CCCc3ccccc31)C2` (single isomer, unassigned; form 2), the IC50 (Glucagon receptor [2]) was 118 nM and the IC50 (Glucagon receptor [3]) was 59 nM.
`CCC(CC)C(=O)Nc1sc(-c2nc(Cc3ccc(Cl)cc3Cl)no2)c(C)c1C#N` gave a Cmax [1] of 800 nM, an IC50 (Glucagon receptor [2]) of 89 nM and an IC50 (Glucagon receptor [3]) of 34 nM. For the same compound, the Clp [4] was 23 mL/min/kg, the Vd [5] was 8.7 L/kg and the bioavailability [6] was 36%. The half-life [7] was 5.1 h, the half-life [8] was 5.1 h and the Cmax [9] was 800 nM. The bioavailability [10] was 36%, the Vdss [11] was 8.7 L/kg and the Clp [12] was 23 mL/min/kg.
`CCC(CC)C(=O)Nc1sc2c(c1C(N)=O)CCC(C(C)(C)CC)C2` (stereo unspecified) gave an IC50 (Glucagon receptor [2]) of 870 nM and an inhibition (Glucagon receptor [14]) of 38%.
With `CCC(CC)C(=O)Nc1sc2c(c1C#N)CCC(N(C)Cc1ccccc1)C2` (stereo unspecified) the IC50 (Glucagon receptor [2]) was 3820 nM.
`CCC(CC)C(=O)Nc1sc(C(=O)N(Cc2ccc(Cl)cc2Cl)C(C)C)c(C)c1C#N` showed an IC50 (Glucagon receptor [2]) of 153 nM and an IC50 (Glucagon receptor [3]) of 41 nM.
In the case of `CCC(CC)C(=O)Nc1sc(-c2nnc(CC(C)C)o2)c(C)c1C#N`, the IC50 (Glucagon receptor [2]) is reported as 3210 nM.
